Results published in ChEMBL document CHEMBL4118197, “The discovery and preclinical evaluation of BMS-707035, a potent HIV-1 integrase strand transfer inhibitor” (Bioorg Med Chem Lett, 2018).
Converted amounts (≈) assume the structure as drawn.

Tests used:
[1] = Clearance in cynomolgus monkey at 1 mg/kg, iv; format: ADME, organism-based, Macaca fascicularis; details: in vivo
How it was run: (§1)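 Single IV (about 1 mg/kg) and oral (about 5 mg/kg) doses in rat, cynomolgus monkey and dog; CL, t1/2, Vss, Cmax, tmax, AUC and oral bioavailability F derived from plasma concentration-time data.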

Canis familiaris = organism: Canis familiaris; assay: Toxicity in dog assessed as occurence of convulsions; format: organism-based, Canis lupus familiaris; details: in vivo
[2] = Oral bioavailability in Sprague-Dawley rat at 4.4 mg/kg; format: ADME, organism-based; details: in vivo; how it was run: as §1
[3] = Protein binding in rat plasma; format: ADME, cell-free; details: read-out: PPB (converted)
Salmonella typhimurium [4] = assay: Genotoxicity in Salmonella typhimurium TA98 at =<5000 ug/plate in absence of metabolic activators by Ames test; format: toxicity, organism-based; details: salmonella enterica subsp. enterica serovar typhimurium
How it was run: (§2)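 Bacterial reverse mutation (Ames) test, Salmonella typhimurium TA98 and TA100, up to 5000 µg/plate, with and without metabolic activation.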

[5] = Half-life in Beagle dog at 1 mg/kg, iv; format: ADME, organism-based, Canis lupus familiaris; details: in vivo; how it was run: as §1
[6] = Lipophilicity, log D of the compound at pH 6.5; format: physicochemical; details: buffer
How it was run: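 LogD determined experimentally at pH 6.5.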

[7] = Drug metabolism in dog liver microsomes assessed as CYP-mediated metabolism by measuring compound half life; format: ADME, Canis lupus familiaris
How it was run: (§3)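 Microsomal stability with NADPH (CYP-dependent) in rat, cynomolgus, dog and human microsomes; half-life in min.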

[8] = Volume of distribution at steady state in cynomolgus monkey at 1 mg/kg, iv; format: ADME, organism-based, Macaca fascicularis; details: in vivo, read-out: Vdss
CHO [9] = assay: Genotoxicity in CHO cells at up to 0.36 mM after 22.5 hrs in absence of metabolic activators by micronucleus assay; format: toxicity, cell-based, Cricetulus griseus; details: chinese hamster
How it was run: (§4)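 Cytokinesis-blocked micronucleus test in cultured CHO cells: up to 1.4 mM (500 µg/mL) for 3 h with metabolic activation, or up to 0.36 mM for 22.5 h without activation.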

[10] = Oral bioavailability in Beagle dog at 5.2 mg/kg; format: ADME, organism-based, Canis lupus familiaris; details: in vivo; how it was run: as §1
[11] = Protein binding in cynomolgus monkey plasma; format: ADME, cell-free, Macaca fascicularis; details: read-out: PPB (converted)
[12] = Drug metabolism in cynomolgus monkey liver microsomes assessed as CYP-mediated metabolism by measuring compound half life; format: ADME, Macaca fascicularis; how it was run: as §3
[13] = target: T1, Nuclear receptor subfamily 1 group I member 2 (Homo sapiens, UniProt O75469); assay: Transactivation of human PXR; format: ADME
T1 sequence (O75469 whole entry): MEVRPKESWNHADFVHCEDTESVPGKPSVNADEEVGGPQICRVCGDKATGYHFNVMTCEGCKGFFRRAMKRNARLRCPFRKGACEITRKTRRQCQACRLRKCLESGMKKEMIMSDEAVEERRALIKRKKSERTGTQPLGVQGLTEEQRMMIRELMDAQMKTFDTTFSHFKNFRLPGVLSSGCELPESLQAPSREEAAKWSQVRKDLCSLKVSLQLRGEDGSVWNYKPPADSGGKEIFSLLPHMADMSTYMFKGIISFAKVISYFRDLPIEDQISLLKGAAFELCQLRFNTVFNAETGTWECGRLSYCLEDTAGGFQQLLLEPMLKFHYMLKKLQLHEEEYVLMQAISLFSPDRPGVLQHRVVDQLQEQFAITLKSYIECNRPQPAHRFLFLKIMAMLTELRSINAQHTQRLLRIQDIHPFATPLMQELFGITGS
How it was run: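 Human PXR transactivation assay, with potency reported as EC20A and EC60A values.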

Salmonella typhimurium [14] = assay: Genotoxicity in Salmonella typhimurium TA98 at =<5000 ug/plate in presence of metabolic activators by Ames test; format: toxicity, organism-based; details: salmonella enterica subsp. enterica serovar typhimurium; how it was run: as §2
Homo sapiens [15] = assay: Toxicity in normal healthy human assessed as occurence of adverse events at 200 to 1200 mg, po, administered as single dose; format: organism-based; details: in vivo
How it was run: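 Human subjects received single oral doses of 200, 600, 800 or 1200 mg and were monitored for clinically significant adverse events.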

[16] = Cmax in Sprague-Dawley rat at 4.4 mg/kg, po; format: ADME, organism-based; set-up: dose 4.4 mg/kg, route oral; details: in vivo; how it was run: as §1
Cytochrome P450 1A2 = target: T2, Cytochrome P450 1A2 (Homo sapiens, UniProt P05177); assay: Inhibition of human CYP1A2; format: ADME
T2 sequence (P05177 whole entry): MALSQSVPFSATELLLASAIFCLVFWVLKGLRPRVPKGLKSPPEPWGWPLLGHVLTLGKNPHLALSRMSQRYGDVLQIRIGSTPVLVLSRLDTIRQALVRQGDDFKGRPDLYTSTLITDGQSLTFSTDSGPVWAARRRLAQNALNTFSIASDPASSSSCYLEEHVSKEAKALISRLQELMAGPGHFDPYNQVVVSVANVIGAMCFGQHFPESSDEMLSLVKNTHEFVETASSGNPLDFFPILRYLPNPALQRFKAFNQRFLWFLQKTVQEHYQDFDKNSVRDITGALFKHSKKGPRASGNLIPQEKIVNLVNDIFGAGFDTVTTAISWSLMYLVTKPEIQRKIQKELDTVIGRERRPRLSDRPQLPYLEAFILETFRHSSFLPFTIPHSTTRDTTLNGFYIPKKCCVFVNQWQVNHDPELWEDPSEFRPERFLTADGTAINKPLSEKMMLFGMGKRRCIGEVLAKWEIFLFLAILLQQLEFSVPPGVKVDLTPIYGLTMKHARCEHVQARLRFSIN

[17] = Drug metabolism in human microsomes assessed as CYP-mediated metabolism by measuring compound half life; format: ADME; how it was run: as §3
Homo sapiens [18] = organism: Homo sapiens; assay: Inhibition of human p-gp assessed as decrease in [3H]-digoxin transport at 10 uM
Cytochrome P450 2D6 = Cytochrome P450 2D6 (Homo sapiens, UniProt P10635); assay: Inhibition of human CYP2D6; format: ADME
Salmonella typhimurium [19] = assay: Genotoxicity in Salmonella typhimurium TA100 at =<5000 ug/plate in absence of metabolic activators by Ames test; format: toxicity, organism-based; details: salmonella enterica subsp. enterica serovar typhimurium; how it was run: as §2
Cytochrome P450 3A4 = Cytochrome P450 3A4 (Homo sapiens, UniProt P08684); assay: Inhibition of human CYP3A4; format: ADME
[20] = Clearance in Beagle dog at 1 mg/kg, iv; format: ADME, organism-based, Canis lupus familiaris; details: in vivo; how it was run: as §1
CHO [21] = assay: Genotoxicity in CHO cells at 1.4 mM after 3 hrs in presence of metabolic activators by micronucleus assay; format: toxicity, cell-based, Cricetulus griseus; details: chinese hamster, 1400 µM; how it was run: as §4
[22] = Permeability across apical to basolateral side in human Caco2 cells at 3 uM; format: ADME, cell-based; details: Caco-2, read-out: permeability
How it was run: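 Caco-2 monolayer permeability at 3 µM, apical-to-basolateral and basolateral-to-apical, reported in nm/sec.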

[23] = Ssolubility of the compound at pH 7.3; format: physicochemical; details: buffer
[24] = Oral bioavailability in cynomolgus monkey at 5 mg/kg; format: ADME, organism-based, Macaca fascicularis; details: in vivo; how it was run: as §1

Chain of Cytochrome P450 3A4 (P08684 whole entry): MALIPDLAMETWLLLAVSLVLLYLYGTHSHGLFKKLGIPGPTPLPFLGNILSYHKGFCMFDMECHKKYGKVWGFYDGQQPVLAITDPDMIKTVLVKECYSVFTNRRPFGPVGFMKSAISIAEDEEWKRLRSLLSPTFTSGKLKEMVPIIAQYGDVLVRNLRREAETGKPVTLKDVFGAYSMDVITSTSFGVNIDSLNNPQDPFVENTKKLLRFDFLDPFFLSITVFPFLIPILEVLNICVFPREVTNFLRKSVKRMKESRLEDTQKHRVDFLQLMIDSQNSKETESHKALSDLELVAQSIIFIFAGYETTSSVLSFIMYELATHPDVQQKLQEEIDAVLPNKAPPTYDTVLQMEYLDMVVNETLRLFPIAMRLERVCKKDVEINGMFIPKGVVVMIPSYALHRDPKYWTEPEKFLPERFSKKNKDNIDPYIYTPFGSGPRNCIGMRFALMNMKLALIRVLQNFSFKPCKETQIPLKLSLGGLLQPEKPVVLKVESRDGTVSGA
Chain of Cytochrome P450 2D6 (P10635 whole entry): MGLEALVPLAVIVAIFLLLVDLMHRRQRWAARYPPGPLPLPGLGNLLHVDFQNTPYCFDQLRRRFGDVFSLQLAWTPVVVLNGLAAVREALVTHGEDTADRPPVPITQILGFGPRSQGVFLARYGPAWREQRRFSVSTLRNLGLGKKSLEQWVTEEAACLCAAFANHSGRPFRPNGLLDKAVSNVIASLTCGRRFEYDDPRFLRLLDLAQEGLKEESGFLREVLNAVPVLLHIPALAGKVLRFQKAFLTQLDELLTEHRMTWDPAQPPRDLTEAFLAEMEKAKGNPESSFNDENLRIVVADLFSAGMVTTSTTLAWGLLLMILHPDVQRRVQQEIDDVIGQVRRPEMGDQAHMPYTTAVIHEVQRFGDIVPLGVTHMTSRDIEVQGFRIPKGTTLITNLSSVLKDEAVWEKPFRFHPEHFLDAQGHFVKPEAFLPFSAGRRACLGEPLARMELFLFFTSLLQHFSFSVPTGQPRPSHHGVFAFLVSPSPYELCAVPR

With `CC1(C)OCCn2c1nc(C(=O)NCc1ccc(F)cc1)c(O)c2=O` the clearance [1] was 6.8 mL/min/kg, the Activity (Canis familiaris) was “Toxic” and the bioavailability [2] was 86%. For the same compound, the fraction unbound [3] was 0.063, the Activity (Salmonella typhimurium [4]) was “Non-Toxic” and the half-life [5] was 6 h. For the same compound, the logD [6] was 2.02, the half-life [7] was 1.78 h and the Vd [8] was 0.87 L/kg. The Activity (CHO [9]) was “Non-Toxic”, the bioavailability [10] was 129% and the fraction unbound [11] was 0.041. For the same compound, the half-life [12] was 1.6 h, the EC50 [13] was over 50 µM and the EC20 ([13]; human) was over 50 µM. The EC60 ([13]; human) was over 50 µM, the Activity (Salmonella typhimurium [14]) was “Non-Toxic” and the Activity (Homo sapiens [15]) was “Non-Toxic”. The Cmax [16] was 4.51 µM, the IC50 (Cytochrome P450 1A2) was over 40 µM and the half-life [17] was 1.83 h. For the same compound, the inhibition (Homo sapiens [18]) was 5%, the IC50 (Cytochrome P450 2D6) was over 40 µM and the Activity (Salmonella typhimurium [19]) was “Non-Toxic”. For the same compound, the IC50 (Cytochrome P450 3A4) was over 40 µM, the clearance [20] was 2 mL/min/kg and the Activity (CHO [21]) was “Non-Toxic”. For the same compound, the Papp A→B at 3 µM [22] was 33.4 ×10⁻⁶ cm/s, the solubility [23] was 63 µg/mL (≈ 181 µM) and the bioavailability [24] was 56%.
